The results in this text go back to ChEMBL document CHEMBL1155379, “Effect of 3'-end capping of aptamer with various 2',4'-bridged nucleotides: Enzymatic post-modification toward a practical use of polyclonal aptamers” (Bioorg Med Chem Lett, 2010).

Data set [1] can be described thus: Chemical stability in presence of snake venom phosphodiesterase 1 assessed as oligonucleotide degradation after 120 mins by PAGE. As to conditions: 2 h. Format: physicochemical.
Data set [2] can be described thus: Chemical stability in presence of 80% (v/v) human serum assessed as intact compound remaining after 8 hrs by PAGE. As to conditions: read-out: Stability. Format: physicochemical. In a few lines: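 Aptamer incubated in 80% v/v human serum at 37 °C for 8 h; intact full-length aptamer remaining quantified.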
The next data set deals with Prothrombin (Homo sapiens, UniProt P00734). The data set can be described thus: Binding affinity to human thrombin after 30 mins by non-equilibrium capillary electrophoresis. In a few lines:
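Capillary electrophoresis of aptamer–thrombin mixtures: aptamer 1 nM with thrombin 4 nM in 20 mM Tris-HCl (1 mM MgCl2) pH 7.4 sample buffer; running buffer 100 mM sodium borate pH 8.35; separation +12 kV, injection 0.5 psi × 7.8 s. Kd derived from binding saturation curves over varied thrombin concentrations.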

Take `C=C1NC(=O)C(C)=CN1[C@H]1C[C@H](OP(=O)(O)OC[C@H]2O[C@@H](n3cnc4c(=O)[nH]c(N)nc43)[C@H](O)[C@@H]2OP(=O)(O)OC[C@H]2O[C@@H](n3cnc4c(N)ncnc43)[C@H](O)[C@@H]2OP(=O)(O)OC[C@H]2O[C@@H](n3ccc(N)nc3=O)[C@H](O)[C@@H]2OP(=O)(O)OC[C@H]2O[C@@H](n3cc(C)c(=O)[nH]c3=O)C[C@@H]2O)[C@@H](COP(=O)(O)O[C@H]2[C@@H](O)[C@H](n3cnc4c(=O)[nH]c(N)nc43)O[C@@H]2COP(=O)(O)O[C@H]2[C@@H](O)[C@H](n3cnc4c(=O)[nH]c(N)nc43)O[C@@H]2COP(=O)(O)O[C@H]2[C@@H](O)[C@H](n3cnc4c(=O)[nH]c(N)nc43)O[C@@H]2COP(=O)(O)O[C@H]2[C@@H](O)[C@H](n3cnc4c(=O)[nH]c(N)nc43)O[C@@H]2COP(=O)(O)O[C@H]2C[C@H](n3cc(C)c(=O)[nH]c3=O)O[C@@H]2COP(=O)(O)O[C@H]2C[C@H](n3cc(C)c(=O)[nH]c3=O)O[C@@H]2COP(=O)(O)O[C@H]2[C@@H](O)[C@H](n3cnc4c(=O)[nH]c(N)nc43)O[C@@H]2COP(=O)(O)O[C@H]2[C@@H](O)[C@H](n3cnc4c(=O)[nH]c(N)nc43)O[C@@H]2COP(=O)(O)O[C@H]2[C@@H](O)[C@H](n3cnc4c(N)ncnc43)O[C@@H]2COP(=O)(O)O[C@H]2[C@@H](O)[C@H](n3ccc(N)nc3=O)O[C@@H]2COP(=O)(O)O[C@H]2[C@@H](O)[C@H](n3cnc4c(=O)[nH]c(N)nc43)O[C@@H]2COP(=O)(O)O[C@H]2[C@@H](O)[C@H](n3cnc4c(=O)[nH]c(N)nc43)O[C@@H]2COP(=O)(O)O[C@H]2[C@@H](O)[C@H](n3cnc4c(=O)[nH]c(N)nc43)O[C@@H]2COP(=O)(O)O[C@H]2[C@@H](O)[C@H](n3cnc4c(N)ncnc43)O[C@@H]2COP(=O)(O)O[C@H]2C[C@H](n3cc(C)c(=O)[nH]c3=O)O[C@@H]2COP(=O)(O)O[C@H]2[C@@H](O)[C@H](n3cnc4c(=O)[nH]c(N)nc43)O[C@@H]2COP(=O)(O)O[C@H]2[C@@H](O)[C@H](n3cnc4c(=O)[nH]c(N)nc43)O[C@@H]2COP(=O)(O)O[C@H]2C[C@H](n3cc(C)c(=O)[nH]c3=O)O[C@@H]2COP(=O)(O)O[C@H]2[C@@H](O)[C@H](n3cnc4c(=O)[nH]c(N)nc43)O[C@@H]2COP(=O)(O)O[C@H]2[C@@H](O)[C@H](n3ccc(N)nc3=O)O[C@@H]2COP(=O)(O)O[C@H]2[C@@H](O)[C@H](n3ccc(N)nc3=O)O[C@@H]2COP(=O)(O)O[C@H]2C[C@H](n3cc(C)c(=O)[nH]c3=O)O[C@@H]2COP(=O)(O)O[C@H]2[C@@H](O)[C@H](n3cnc4c(=O)[nH]c(N)nc43)O[C@@H]2COP(=O)(O)O[C@H]2[C@@H](O)[C@H](n3cnc4c(N)ncnc43)O[C@@H]2COc2ccc3c(c2)Oc2cc(O)ccc2C32OC(=O)c3ccccc32)O1` (stereo partly drawn): the Stability result in data set [1] was “Unstable”. Further, in data set [2], the remaining at 8 h worked out at 0%. The Kd on Prothrombin was found to be 0.25 nM.
